# TAAR1 ag = human TAAR1 agonism; Q96RJ0; CHO RD-HGA16 TAAR1, Fluo-8 calcium fluorescence; vehicle wells 0%, saturating PEA agonist 100%; activation, % at 3 µM; 360,000 tested, 0.99% active;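 active = activation above the mean activation of all test compounds in the run plus 3 SD, cut at about 38% in these data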
# Target sequence (Q96RJ0 whole entry, looked up): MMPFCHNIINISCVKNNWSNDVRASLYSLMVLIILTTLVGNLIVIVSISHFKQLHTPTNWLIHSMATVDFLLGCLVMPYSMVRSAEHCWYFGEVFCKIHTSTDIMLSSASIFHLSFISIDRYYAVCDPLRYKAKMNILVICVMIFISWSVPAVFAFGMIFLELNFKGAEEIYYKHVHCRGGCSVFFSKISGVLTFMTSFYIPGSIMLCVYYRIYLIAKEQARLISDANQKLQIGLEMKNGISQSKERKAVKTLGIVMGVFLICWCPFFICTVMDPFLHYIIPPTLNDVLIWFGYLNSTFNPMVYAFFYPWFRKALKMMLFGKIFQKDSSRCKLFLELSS
#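 System: CHO-derived RD-HGA16 cells with stable Gα16 and human TAAR1 / Times: 17-24 h plating, Fluo-8 75 min 37 °C, 30 min RT / Technique: calcium-sensitive Fluo-8 signal, excitation 470-495, emission 515-575 nm / Measure: % activation relative to PEA EC100 response / Benchmarks: DMSO and PEA EC100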
# TAAR1 antag = antagonists of human TAAR1. Q96RJ0. CHO RD-HGA16 TAAR1, Fluo-8 calcium fluorescence, antagonist. inhibition, % at 3 µM. 360,000 tested, 1.5% active. AID 624466;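 active = inhibition above a per-plate cutoff, the mean inhibition of test compounds on that plate plus 3 SD, cut at about 49% in these data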;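 note: 0% = DMSO plus EC80 beta-PEA response and 100% = DMSO alone without agonist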
#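 Assay system: CHO-derived RD-HGA16 cells stably expressing human TAAR1 plus Gα16. Timing: 140 s kinetic read after compound, 140 s after agonist. Technique: kinetic Fluo-8 calcium fluorescence measurement. Measure: % inhibition of agonist calcium response.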
# OX1R antag-1 = human HCRTR1 antagonism; CHO/OX1R cells, Fluo-8 calcium fluorescence, orexin A; AID 434989; inhibition, % at 5 µM; 330,000 tested, 0.43% active; O43613;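 active = inhibition above its plate's threshold, mean inhibition of all tested compounds on the plate plus 3 SD, cut at about 37% in these data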;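 note: 0% = orexin A challenge wells and 100% = SB-334867-A antagonist wells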
# OX1R antag-2 = antagonists of human orexin 1 receptor (OX1R); O43613; OX1R-expressing cells, FRET antagonist read-out; inhibition, % at 6.6 µM; 330,000 tested, 1.8% active; AID 485270; in the data active = inhibition mostly above about 38%, no sharp cut-off; inactive = mostly below about 40%;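 note: 0% = agonist challenge alone and 100% = reference antagonist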
# CHO parental Ca = signal in parental CHO cells, OX1R antagonist counter-screen; parental CHO-K1, ATP-induced calcium, Fluo-8 fluorescence; inhibition, % at 5.6 µM; 330,000 tested, 0.63% active; AID 463079;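 active = inhibition above that plate's mean sample inhibition plus 3 SD, cut at about 26% in these data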;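 note: 0% = ATP-challenged DMSO wells and 100% = DMSO wells without ATP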
#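 Test system: untransfected parental CHO cell line; also added: ATP stimulus; dosing: 5.6 µM, single dose; signal: calcium-sensitive Fluo-8 fluorescence; measure: percent inhibition of ATP-evoked calcium rise, normalized to controls; benchmarks: low control ATP plus DMSO, high control DMSO only; replication: one well per compound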
# GPR7 antagonist = human neuropeptides B/W receptor 1 antagonism; P48145; GPR7-expressing cells, fluorescence antagonist assay; inhibition, % at 4.4 µM; 290,000 tested, 1.1% active; AID 1861; in the data active = inhibition above about 16%, passing the limit was not always enough;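 note: cells stimulated with the agonist NPW; 0% = agonist with vehicle and 100% = vehicle without agonist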
# Target sequence (P48145 whole entry, looked up): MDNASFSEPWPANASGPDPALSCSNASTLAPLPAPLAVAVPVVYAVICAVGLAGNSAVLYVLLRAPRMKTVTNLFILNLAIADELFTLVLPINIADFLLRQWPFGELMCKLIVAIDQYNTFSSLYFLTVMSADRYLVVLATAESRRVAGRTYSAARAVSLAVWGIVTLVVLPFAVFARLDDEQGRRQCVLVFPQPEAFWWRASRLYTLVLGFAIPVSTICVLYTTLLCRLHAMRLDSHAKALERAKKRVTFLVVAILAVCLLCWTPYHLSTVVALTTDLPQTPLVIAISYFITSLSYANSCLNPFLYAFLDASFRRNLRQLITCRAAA
# Numbers without * were called inactive; · = no result shown. In the library only some 4.5% were active in any assay of this set; here they are far more common.
SMILES,TAAR1 ag,TAAR1 antag,OX1R antag-1,OX1R antag-2,CHO parental Ca,GPR7 antagonist
Nc1cc(N)nc(SCC(=O)NC(=O)NC2CCCC2)n1,4.6,-19.5,-2.5,2.4,-14.2,·
COC(=O)c1ccc2nc(C3CCCCC3)c(Cc3ccccc3OC)n2c1,-0.2,-3.6,·,·,·,·
COc1ccc(C(C#N)=Cc2cc(OC)c(OC)c(OC)c2)cc1,3.0,10.0,·,·,·,·
NC(=O)CSc1nnc(-c2ccccn2)n1Cc1ccco1,1.0,-27.1,-13.6,13.7,-23.8,-11.6
O=C1/C(=C\c2ccc(O)c(O)c2)SC(=S)N1Cc1ccccc1,38.4*,-13.9,·,·,·,23.6
Nc1ccc(-c2nc3ccc([N+](=O)[O-])cc3[nH]2)cc1,0.8,3.0,13.8,11.8,-2.6,20.1*
O=C(Nc1ccn(Cc2ccccc2F)n1)c1ccc(COc2ccccc2Cl)cc1,8.9,54.9*,18.9,29.0,13.2,-6.8
O=C(Nc1ccccc1C(=O)N1CCOCC1)c1ccc([N+](=O)[O-])cc1,2.9,6.5,-13.8,47.3*,-9.3,-11.5
COc1ccc(C(=O)NCC(=O)N=Nc2c(O)n(C)c3ccccc23)cc1OC,4.1,-12.2,-7.3,56.7*,-23.4,-5.4
CN(c1cccc(NC(=O)c2ccc(C(C)(C)C)cc2)c1)S(C)(=O)=O,16.7,6.1,5.3,21.0,-10.2,14.3
COc1ccccc1C(=O)Nc1nc2ccc(S(C)(=O)=O)cc2s1,13.9,9.1,1.3,40.7*,-9.7,1.4
CC(=O)N1CCN(c2ccccc2NC(=O)COc2cc(C)ccc2C(C)C)CC1,20.3,46.6,-8.2,37.3,-12.5,20.8*
C=CCn1c(O)c(N=NC(=O)CNC(=O)c2cccs2)c2ccccc21,1.2,9.1,-12.6,40.0,-11.4,-13.5
COc1ccc(-n2nc(C(=O)NCC(=O)N3CCN(c4ccccc4OC)CC3)c3ccccc3c2=O)cc1OC,13.4,52.0*,-0.9,14.8,-7.1,0.0
Cn1c(=O)c2c(nc(NCc3ccc4c(c3)OCO4)n2Cc2ccc(F)cc2)n(C)c1=O,17.7,-1.2,-32.9,13.3,22.5*,-7.3
Cc1ccc(CCNC(=O)C(C)n2nc(C)c3c(C)n(-c4ccccc4)nc3c2=O)cc1 (stereo not drawn),-2.8,-27.5,-28.9,13.0,-16.3,-22.6
O=C(c1cccc(F)c1)N1CCN(C2CCCCC2)CC1,6.0,-20.0,4.8,1.0,-13.8,12.6
CC1CC1C(=O)OCC(=O)NC(=O)c1ccc(C(C)(C)C)cc1 (stereo not drawn),17.8,9.9,-21.8,10.2,-7.2,·
Oc1ccc(Cl)cc1Nc1nc(NCC2CCCO2)c2ccccc2n1 (stereo not drawn),17.8,56.9*,-6.5,7.3,-9.2,·
CC1=C(C(=O)OCC(Cl)(Cl)Cl)N2C(=O)C(NC(=O)Cc3ccccc3)C2SC1 (stereo not drawn),25.2,61.1*,-2.1,0.5,-5.2,22.8
NS(=O)(=O)c1ccc(NC(=O)CN2CCN(S(=O)(=O)c3ccc(F)cc3)CC2)cc1,0.7,-0.7,-4.2,-3.2,-1.8,-5.7
Cc1ccc(C(=O)NC(Cc2cccc(F)c2)C(=O)O)cc1 (stereo not drawn),2.5,-8.7,0.3,11.9,-5.3,·
CCCN(CCC)CCNC(=O)C1CCN(S(=O)(=O)c2cccc3nsnc23)CC1,0.5,-5.7,-6.0,42.9*,-4.9,-10.2
C=C(C)CN1CCN(c2ccc(N3C(=O)CCCC3=O)cc2[N+](=O)[O-])CC1,0.4,-0.8,-16.0,15.6,1.5,14.4
Cn1cc2cccc([N+](=O)[O-])c2n1,1.4,7.7,-0.3,73.9*,-1.4,0.6
SMILES,TAAR1 ag,TAAR1 antag,OX1R antag-1,OX1R antag-2,CHO parental Ca,GPR7 antagonist
Cc1c(C)c2c(OCC(=O)Nc3ccc(CCO)cc3)cc3c(c2oc1=O)CCC(C)(C)O3,2.2,51.0*,-3.0,14.3,1.7,11.9
COCc1cc(N2CCN(C(=O)OC(C)(C)C)C[C@H]2C)ccc1N1CCN(Cc2ccccc2)[C@@H](C)C1,-1.7,-2.9,·,·,·,·
Nc1ccc2oc(-c3cc(Br)ccc3Cl)nc2c1,·,·,-4.7,47.3*,-15.6,-16.3
Cc1ccc(C(=O)O)cc1NC(=O)C1CCCN1S(=O)(=O)c1cccc2nsnc12 (stereo not drawn),1.4,0.8,-11.6,51.5*,3.3,-11.5
CC(C)[C@@H](C)/C=C/[C@@H](C)[C@H]1CC[C@@H]2[C@]1(C)CCC1[C@]23C=C[C@]2(C[C@@H](O)CC[C@]12C)N(c1cnccn1)O3 (stereo partly drawn),2.5,-11.1,·,·,·,·
CC(=O)OCC1=C(C(=O)OC(C)(C)C)N2C(=O)[C@@H](NC(=O)Cc3ccccc3)[C@H]2SC1,-1.1,-22.3,·,·,·,·
CCC1Nc2ncnc(N3CCOCC3)c2N(Cc2ccc(Cl)cc2)C1=O (stereo not drawn),·,·,-18.1,5.5,-8.7,·
COc1cc2c(=O)[nH]c3cc([N+](=O)[O-])ccc3c2cc1[N+](=O)[O-],0.5,-19.9,·,·,·,·
Cc1cccc(OCc2nnc(SCC(=O)Nc3sc(C)c(C)c3C#N)n2C)c1,41.8*,22.1,5.5,7.3,6.6,-9.0
CC(=O)Nc1ccc(Nc2ncnc3c2cnn3-c2cccc(C)c2)cc1,29.1,27.9,-29.4,21.4,-12.4,9.7
CCOC(=O)C1=CCN(S(=O)(=O)c2ccccc2)C1c1ccc(Cl)cc1 (stereo not drawn),1.4,7.5,·,·,·,·
COc1ccccc1CC(=O)Nc1ccc(S(=O)(=O)N2CC(C)CC(C)C2)cc1 (stereo not drawn),0.9,-8.6,-4.3,-3.4,-15.4,·
CCn1c(SCC(=O)N(C)CC(=O)Nc2ccc(OC)cc2)nnc1-c1ccco1,2.6,7.6,-18.7,26.0,-3.0,·
c1csc(-c2nc(NCC3CCCO3)c3ccccc3n2)c1 (stereo not drawn),1.9,23.8,-15.0,68.4*,-24.0,-2.5
O=C(c1ccccc1Cl)N1CCN(c2ncccn2)CC1,0.7,-12.7,-19.0,6.0,-13.9,·
Cc1sc2nc(C(C)C)nc(SCC(=O)N3CCOCC3)c2c1C,0.0,-11.8,-35.1,8.7,-5.4,4.6
COc1ccc(-n2nc(C(=O)NCC(=O)N3CCN(c4ccccn4)CC3)c3ccccc3c2=O)cc1OC,11.6,56.9*,-23.6,13.5,-24.0,-11.5
CCOc1ccccc1C1C2C(=O)N(c3ccccc3)C(=O)C2ON1c1ccccc1 (stereo not drawn),16.4,50.3*,5.2,17.2,-10.0,3.3
CCO[C@@H]1OC(C(=O)N2CCN(Cc3ccc4c(c3)OCO4)CC2)=C[C@H](c2ccc(Br)cc2)[C@H]1CCCO,11.7,48.8*,-7.1,16.8,16.7,-10.8
O=C(CCCSc1nc2ccccc2[nH]1)N1CCN(c2ccc([N+](=O)[O-])cc2)CC1,-0.8,1.0,59.1*,35.5,50.1*,18.5*
O=[N+]([O-])c1ccccc1S(=O)(=O)N/C(=N/S(=O)(=O)c1ccccc1)c1ccccc1,2.9,-2.5,-2.2,5.7,-2.8,·
COc1ccc2c(C)cc(SCC(=O)NC3CCCC3)nc2c1,13.8,-16.4,-8.8,3.9,-8.2,·
